# Laboratory results published in PMC7970580 (ACS Omega, 2021).
# Like-named read-outs stand apart in the source and are kept apart here.
# Assays:
# Type in all cases: cell-based
# [1] = system: RKOP 27; assay: MTT antiproliferative assay, colon RKOP 27 cells; conditions: RKOp27, 72 h, read-out: IC50 values, RKOP 27
# Procedure, shortened: (§1)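 ATCC-sourced cancer cells were seeded in RPMI 1640 at 20 000 cells/mL and left 24 h to adhere. Serial dilutions of test compound ([…], in DMSO) were added, then incubated 72 h. MTT (5 mg/mL in PBS) was added for 4 h. Medium was removed, formazan dissolved in DMSO and read at 570 nm. IC50 came from linear regression of the dose–response curve; three runs, mean ± SD.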
# [2] = system: SKMEL-28; assay: MTT antiproliferative assay, melanoma SKMEL-28 cells; conditions: read-out: IC50 values, SKMEL-28
# Procedure, shortened: as §1
# [3] = system: U937; assay: MTT antiproliferative assay, leukemia U937 cells; conditions: Homo sapiens, U-937, 72 h, read-out: IC50 values, U937
# Procedure, shortened: as §1
# [4] = system: HeLa; assay: MTT antiproliferative assay, cervical HeLa cells; conditions: Homo sapiens, 72 h, read-out: IC50 values, HeLa
# Procedure, shortened: as §1
# [5] = system: NCIH 460; assay: MTT antiproliferative assay, large-cell lung NCIH 460 cells; conditions: Homo sapiens, NCI-H460, 72 h, read-out: IC50 values, N CIH 460
# Procedure, shortened: as §1
Molecule,"IC50 ([2]; Homo sapiens, SK-MEL-28, 72 h) [nM]",IC50 [3] [nM],IC50 [4] [nM],"IC50 ([2]; MTT, 72 h, mean ± SD, three runs) [nM]",IC50 [1] [nM],IC50 [5] [nM]
"N#Cc1c(-c2ccc(Cl)cc2)cc(-c2cccc3ccccc23)[nH]c1=O [4a, 4-(4-Chlorophenyl)-6-(naphthalen-1-yl)-2-oxo-1,2-dihydropyridine-3-carbonitrile]",590 ± 15,766 ± 19,250 ± 19,–,30 ± 1.5,66 ± 9
"N#Cc1c(-c2cccs2)cc(-c2cccc3ccccc23)[nH]c1=O [4b, 6-(Naphthalen-1-yl)-2-oxo-4-(thiophen-2-yl)-1,2-dihydropyridine-3-carbonitrile]",669 ± 9.8,836 ± 69,246 ± 69,–,39 ± 9.8,58 ± 6.9
"N#Cc1c(-c2ccc(Cl)cc2)cc(-c2cccc3ccccc23)nc1Cl [6a, 2-Chloro-4-(4-chlorophenyl)-6-(naphthalen-1-yl)nicotinonitrile]",1850 ± 321,1340 ± 174,896 ± 115,–,512 ± 32,689 ± 98
"N#Cc1c(-c2cccs2)cc(-c2cccc3ccccc23)nc1Cl [6b, 2-Chloro-6-(naphthalen-1-yl)-4-(thiophen-2-yl)nicotinonitrile]",1370 ± 215,2550 ± 374,795 ± 96,–,695 ± 56,728 ± 88
"N#Cc1c(-c2cccs2)cc(-c2cccc3ccccc23)[nH]c1=S [7b, 6-(Naphthalen-1-yl)-4-(thiophen-2-yl)-2-thioxo-1,2-dihydropyridine-3-carbonitrile]",1130 ± 137,1570 ± 321,1370 ± 213,–,697 ± 72,638 ± 138
"N#Cc1c(-c2ccc(Cl)cc2)cc(-c2cccc3ccccc23)nc1NCCN [10a, 2-((2-Aminoethyl)amino)-4-(4-chlorophenyl)-6-(naphthalen-1-yl)nicotinonitrile]",1790 ± 236,1810 ± 369,1160 ± 206,–,596 ± 59,896 ± 78
"N#Cc1c(-c2cccs2)cc(-c2cccc3ccccc23)nc1NCCN [10b, 2-((2-Aminoethyl)amino)-6-(naphthalen-1-yl)-4-(thiophen-2-yl)nicotinonitrile]",669 ± 26,642 ± 69,211 ± 69,–,46 ± 2.6,46 ± 6.9
"N#Cc1c(-c2cccs2)cc(-c2cccc3ccccc23)nc1NN [11b, 2-Hydrazinyl-6-(naphthalen-1-yl)-4-(thiophen-2-yl)nicotinonitrile]",1300 ± 106,1590 ± 215,1260 ± 227,–,846 ± 96,478 ± 96
"Cc1nnc2c(C#N)c(-c3ccc(Cl)cc3)cc(-c3cccc4ccccc34)n12 [12a, 7-(4-Chlorophenyl)-3-methyl-5-(naphthalen-1-yl)-[1,2,4]triazolo[4,3-a]pyridine-8-carbonitrile]",510 ± 41,581 ± 51,185 ± 51,–,48 ± 4.1,33 ± 5.1
"Cc1nnc2c(C#N)c(-c3cccs3)cc(-c3cccc4ccccc34)n12 [12b, 3-Methyl-5-(naphthalen-1-yl)-7-(thiophen-2-yl)-[1,2,4]triazolo[4,3-a]pyridine-8-carbonitrile]",1370 ± 389,1470 ± 151,1440 ± 108,–,869 ± 87,648 ± 76
"Cc1cc(=O)[nH]n1-c1nc(-c2cccc3ccccc23)cc(-c2cccs2)c1C#N [13b, 2-(5-Methyl-3-oxo-2,3-dihydro-1H-pyrazol-1-yl)-6-(naphthalen-1-yl)-4-(thiophen-2-yl)nicotinonitrile]",1360 ± 182,1760 ± 68,1360 ± 139,–,698 ± 79,869 ± 76
"CCCCCOC(=O)Nc1nc(=O)n([C@@H]2O[C@H](C)[C@@H](O)[C@H]2O)cc1F [capecitabine, reference compound]",–,–,–,–,4330 ± 64,–
"Nc1ccn([C@@H]2O[C@H](CO)[C@@H](O)C2(F)F)c(=O)n1 [gemcitabine, reference compound]",–,–,–,–,–,2130 ± 50
aldelseukin [reference compound],–,–,–,3450 ± 64,–,–

# The remaining molecules from weak to strong by IC50 [3], led by results:
"IC50 ([2]; Homo sapiens, SK-MEL-28, 72 h) [nM]",IC50 [3] [nM],IC50 [4] [nM],"IC50 ([2]; MTT, 72 h, mean ± SD, three runs) [nM]",Molecule,IC50 [1] [nM],IC50 [5] [nM]
–,4450 ± 50,–,–,"COc1cccc2c1C(=O)c1c(O)c3c(c(O)c1C2=O)C[C@@](O)(C(=O)CO)C[C@@H]3O[C@H]1C[C@H](N)[C@H](O)[C@H](C)O1 [doxorubicin, reference compound]",–,–
1500 ± 218,1690 ± 89,1270 ± 103,–,"Cc1cc(=O)[nH]n1-c1nc(-c2cccc3ccccc23)cc(-c2ccc(Cl)cc2)c1C#N [13a, 4-(4-Chlorophenyl)-2-(5-methyl-3-oxo-2,3-dihydro-1H-pyrazol-1-yl)-6-(naphthalen-1-yl)nicotinonitrile]",879 ± 68,765 ± 89
1240 ± 196,1630 ± 298,1020 ± 136,–,"N#Cc1c(-c2ccc(Cl)cc2)cc(-c2cccc3ccccc23)[nH]c1=S [7a, 4-(4-Chlorophenyl)-6-(naphthalen-1-yl)-2-thioxo-1,2-dihydropyridine-3-carbonitrile]",596 ± 96,764 ± 102
1160 ± 318,1530 ± 255,973 ± 185,–,"N#Cc1c(-c2ccc(Cl)cc2)cc(-c2cccc3ccccc23)n(C(=S)Nc2ccccc2)c1=O [5a, 4-(4-Chlorophenyl)-3-cyano-6-(naphthalen-1-yl)-2-oxo-N-phenylpyridine-1(2H)-carbothioamide]",635 ± 45.8,518 ± 56.6
1260 ± 168,1370 ± 284,1040 ± 326,–,"CCCCCCCCN(c1nc(-c2cccc3ccccc23)cc(-c2cccs2)c1C#N)c1nc(-c2cccc3ccccc23)cc(-c2cccs2)c1C#N [8b, 2,2′-(Octylazanediyl)bis(6-(naphthalen-1-yl)-4-(thiophen-2-yl)nicotinonitrile)]",486 ± 49,468 ± 69
755 ± 18,980 ± 55,277 ± 55,–,"N#Cc1c(-c2cccs2)cc(-c2cccc3ccccc23)n(C(=S)Nc2ccccc2)c1=O [5b, 3-Cyano-6-(naphthalen-1-yl)-2-oxo-N-phenyl-4-(thiophen-2-yl)pyridine-1(2H)-carbothioamide]",56 ± 3.2,32 ± 5.5
1360 ± 98,976 ± 125,1390 ± 110,–,"N#Cc1c(-c2cccs2)cc(-c2cccc3ccccc23)nc1NNC(=O)Cc1ccccc1 [14b, N′-(3-Cyano-6-(naphthalen-1-yl)-4-(thiophen-2-yl)pyridin-2-yl)-2-phenylacetohydrazide]",869 ± 87,789 ± 69
774 ± 21,544 ± 74,229 ± 74,–,"CCCCCCCCN(c1nc(-c2cccc3ccccc23)cc(-c2ccc(Cl)cc2)c1C#N)c1nc(-c2cccc3ccccc23)cc(-c2ccc(Cl)cc2)c1C#N [8a, 2,2′-(Octylazanediyl)bis(4-(4-chlorophenyl)-6-(naphthalen-1-yl)nicotinonitrile)]",40 ± 2.1,48 ± 7.4
572 ± 36,458 ± 72,255 ± 72,–,"N#Cc1c(-c2ccc(Cl)cc2)cc(-c2cccc3ccccc23)nc1NN [11a, 4-(4-Chlorophenyl)-2-hydrazinyl-6-(naphthalen-1-yl)nicotinonitrile]",55 ± 3.6,44 ± 7.2
